Legend:
Assay type in all cases: in vivo
sciatic nerve = assay: Cy5-NP41 nerve labeling and localization in thy1-YFP transgenic mice; details: for nerve-to-muscle contrast / nerve labeling: injected into thy1-YFP transgenic mice
peripheral nerves = details: FAM-labeled peptide, intravenous, living mice; for background binding to surrounding nonneural tissue: 2–4 h after injection
In short: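 Peptides were made as fluorescein-5(6)-carbonyl (FAM) conjugates on a C-terminal lysinamide. The control was a same-format peptide with the shared amino acids in random order. Each was given intravenously to living mice, and FAM fluorescence contrast between peripheral nerve and muscle was evaluated 2–4 h post-injection.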

[1] = Behavior, activity, weight and morbidity after injection; details: mice, injections of 75–300 nmoles
[2] = Biodistribution and urine metabolites after systemic administration; details: mice
In short: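 Mice received 150 nmoles FAM- or Cy5-labeled test peptide intravenously. Organs were harvested and fluorescence uptake was evaluated. Urine was analysed by MALDI mass spectrometry to identify the major fluorescently labeled species. The control was an all-D-amino-acid FAM-labeled peptide.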

CCN1/C(=C/C=C/C=C/C2=[N+](CCCCCC(=O)O)c3ccc(S(=O)(=O)O)cc3C2(C)C)C(C)(C)c2cc(S(=O)(=O)[O-])ccc21 [unconjugated Cy5, reference compound]
nerve-to-muscle contrast / nerve labeling (sciatic nerve): No nerve-to-muscle contrast was detected

AHHNSWKAKHHS [NP38]
background binding to surrounding nonneural tissue (peripheral nerves): high-background binding to the surrounding nonneural tissue

NTQTLAKAPEHT [NP41]
nerve-to-muscle contrast (peripheral nerves; evaluated 2–4 h after injection): best nerve to nonnerve contrast

TYTDWLNFWAWP [NP39]
background binding to surrounding nonneural tissue (peripheral nerves): high-background binding to the surrounding nonneural tissue

acetyl-SHSNTQTLAKAPEHTGC-(Cy5)-amide [Cy5-NP41]
localization within nerve (sciatic nerve; 3–5 µm cryosections of nerves from thy1-YFP animals): localized to the epineurium of the nerves with some labeling of the perineurium and endoneurium, but did not colocalize with either myelin or axons | nerve-to-muscle contrast / nerve labeling (sciatic nerve): precisely labeled nerves that expressed YFP | change in behavior or activity [1]: no change in behavior or activity | biodistribution of fluorescence ([2]; intravenous, 150 nmoles, harvested organs): majority of the fluorescence accumulated in the kidney and was excreted into the urine | state of peptide recovered in urine ([2]; urine, liquid chromatography–electrospray mass spectrometry / MALDI-MS): efficiently metabolized | major fluorescently labeled species in urine ([2]; urine, matrix-assisted laser desorption/ionization mass spectrometry): cysteinamide-Cy5

Reference: paper PMC3364105 (Nature Biotechnology, 2011)
